Measured values reported in PMC10433104 (Journal of medicinal chemistry, 2023).

Molecular target: PDE4D7-S129D (PDE4D*) (Homo sapiens, UniProt Q08499, S190D)
Test: PDE4 enzyme inhibition assay
Format: biochemical
Conditions: ratio of IC50 for PDE4B* over that for PDE4D*
Outline: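 Mutationally activated dimeric enzymes were used: PDE4D7-S129D (PDE4D*) and PDE4B1-S133D (PDE4B*). PDE4B served as the comparator for the PDE4 subtypes. Activity was read with a real-time coupled enzyme assay rather than a fluorescein-labelled cAMP substrate. An IC50 was obtained against each enzyme, and selectivity was taken as PDE4B* IC50 divided by PDE4D* IC50 (B/D ratio).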

Chain of PDE4D7-S129D (PDE4D*) (Q08499 1-748 isoform Q08499-11 S129D, species assumed): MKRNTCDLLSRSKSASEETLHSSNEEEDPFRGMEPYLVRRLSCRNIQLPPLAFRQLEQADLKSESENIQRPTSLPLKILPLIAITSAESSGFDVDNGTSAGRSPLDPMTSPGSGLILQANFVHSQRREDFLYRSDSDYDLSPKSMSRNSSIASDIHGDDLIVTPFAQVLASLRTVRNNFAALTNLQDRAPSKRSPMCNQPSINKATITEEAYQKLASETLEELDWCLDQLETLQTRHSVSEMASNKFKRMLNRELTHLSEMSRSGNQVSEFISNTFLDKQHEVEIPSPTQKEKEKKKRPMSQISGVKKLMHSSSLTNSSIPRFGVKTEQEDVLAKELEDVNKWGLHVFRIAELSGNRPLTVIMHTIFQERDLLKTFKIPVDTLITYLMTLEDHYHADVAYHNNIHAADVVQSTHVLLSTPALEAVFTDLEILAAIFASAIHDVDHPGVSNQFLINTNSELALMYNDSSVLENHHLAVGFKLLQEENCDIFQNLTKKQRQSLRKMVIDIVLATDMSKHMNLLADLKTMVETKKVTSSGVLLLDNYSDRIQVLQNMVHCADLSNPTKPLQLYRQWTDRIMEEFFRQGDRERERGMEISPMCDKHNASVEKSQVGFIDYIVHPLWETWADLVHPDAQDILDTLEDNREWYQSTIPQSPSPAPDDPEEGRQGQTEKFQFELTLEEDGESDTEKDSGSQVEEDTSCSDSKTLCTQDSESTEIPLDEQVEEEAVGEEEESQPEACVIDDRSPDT

SMILES	Selectivity B/D
COc1cccc(-c2nc(COc3cn[nH]c3)ccc2OC(F)F)c1 [Compound 40, 6-(((1H-Pyrazol-4-yl)oxy)methyl)-3-(difluoromethoxy)-2-(3methoxyphenyl)pyridine]	>27
COc1cccc(-c2nc(Cn3cnc(C(F)(F)F)n3)ccc2OC(F)F)c1 [Compound 44, 3-(Difluoromethoxy)-2-(3-methoxyphenyl)-6-((3-(trifluoromethyl)-1H-1,2,4-triazol-1-yl)methyl)pyridine]	>13
COc1ccc(Cn2cncn2)nc1-c1cccc(OC(F)F)c1 [Compound 32, 6-((1H-1,2,4-Triazol-1-yl)methyl)-2-(3-(difluoromethoxy)phenyl)3-methoxypyridine]	>649
COc1ccc(Oc2cn[nH]c2)nc1-c1cccc(OC(F)F)c1 [Compound 18, 6-((1H-Pyrazol-4-yl)oxy)-2-(3-(difluoromethoxy)phenyl)-3-methoxypyridine]	>6
COc1ccc(Cn2cnc(C(F)(F)F)n2)nc1-c1cccc(OC(F)F)c1 [Compound 31, 2-(3-(Difluoromethoxy)phenyl)-3-methoxy-6-((3-(trifluoromethyl)-1H-1,2,4-triazol-1-yl)methyl)pyridine]	>13
COc1ccc(Cn2ncnn2)nc1-c1cccc(OC(F)F)c1 [Compound 34, 6-((2H-Tetrazol-2-yl)methyl)-2-(3-(difluoromethoxy)phenyl)-3methoxypyridine]	>472
Fc1ccc(Cc2cn[nH]c2)nc1-c1cccc(Cl)c1 [Compound 10, 6-((1H-Pyrazol-4-yl)methyl)-2-(3-chlorophenyl)-3-fluoropyridine]	>13
COc1cccc(-c2nc(Nc3cn[nH]c3)ccc2OC(F)F)c1 [Compound 20, 5-(Difluoromethoxy)-6-(3-methoxyphenyl)-N-(1H-pyrazol-4-yl)pyridin-2-amine]	>15
COc1ccc(Cn2cccn2)nc1-c1cccc(F)c1 [Compound 24, 6-((1H-Pyrazol-1-yl)methyl)-2-(3-fluorophenyl)-3-methoxypyridine]	>2
COc1cccc(-c2nc(Cn3cncn3)ccc2OC(F)F)c1 [Compound 45, 6-((1H-1,2,4-Triazol-1-yl)methyl)-3-(difluoromethoxy)-2-(3methoxyphenyl)pyridine]	>238
COc1ccc(Nc2cn[nH]c2)nc1-c1cccc(C(F)(F)F)c1 [Compound 13, 5-Methoxy-N-(1H-pyrazol-4-yl)-6-(3-(trifluoromethyl)phenyl)pyridin-2-amine]	>2

Continued, values first:

Selectivity B/D	SMILES
>61	FC(F)Oc1cccc(-c2nc(Cc3cn[nH]c3)ccc2OCc2ccccc2)c1 [Compound 57]
>2519	COc1ccc(Cc2ccc(CCO)cc2)nc1-c1cccc(OC(F)F)c1 [Compound 53, 2-(4-((6-(3-(Difluoromethoxy)phenyl)-5-methoxypyridin-2-yl)methyl)phenyl)ethan-1-ol]
>13	FC(F)Oc1cccc(-c2nc(Cc3ccncc3)ccc2OCc2ccccc2)c1 [Compound 58, 3-(Benzyloxy)-2-(3-(difluoromethoxy)phenyl)-6-(pyridin-4ylmethyl)pyridine]
>57	FC(F)Oc1cccc(-c2nc(Cn3ccnc3)ccc2OCc2ccccc2)c1 [Compound 59, 6-((1H-Imidazol-1-yl)methyl)-3-(benzyloxy)-2-(3(difluoromethoxy)phenyl)pyridine]
>420	COc1cccc(-c2nc(Cc3ccc(CCCO)cc3)ccc2OC(F)F)c1 [Compound 56, 3-(4-((5-(Difluoromethoxy)-6-(3-methoxyphenyl)pyridin-2-yl)methyl)phenyl)propan-1-ol]
>621	COc1ccc(Cc2ccc(CCCO)cc2)nc1-c1cccc(OC(F)F)c1 [Compound 54, 3-(4-((6-(3-(Difluoromethoxy)phenyl)-5-methoxypyridin-2-yl)methyl)phenyl)propan-1-ol]
>575	COc1cccc(-c2nc(Cn3ncnn3)ccc2OC(F)F)c1 [Compound 47, 6-((2H-Tetrazol-2-yl)methyl)-3-(difluoromethoxy)-2-(3methoxyphenyl)pyridine]
